From publication PMC6785730 (The Journal of General Physiology, 2019)
Positions count from the first letter of the chain named. Where two headings read alike, the source gives them in different places.

Key:
HCN2 channel = conditions: cited from earlier work
HCN2 C-terminus = conditions: 10 and 25 µM HCN2 C-terminus, very high ligand levels; ref Ng et al., 2016; cited from earlier work
L633A HCN2 C-terminus = target: T1, L633A HCN2 C-terminus (Mus musculus, UniProt O88703, L633A); experiment: ITC binding to L633A HCN2 C-terminus
T1 sequence (O88703 443-645 L633A): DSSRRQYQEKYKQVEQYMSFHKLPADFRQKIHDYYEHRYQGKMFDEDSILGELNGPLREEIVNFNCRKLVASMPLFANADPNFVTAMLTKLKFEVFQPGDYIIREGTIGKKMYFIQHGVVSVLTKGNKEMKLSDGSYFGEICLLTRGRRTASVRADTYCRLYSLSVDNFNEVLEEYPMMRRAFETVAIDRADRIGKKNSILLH
Outline: (§1)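 HCN2 C-linker/CNBD point mutant (residues 443–645) expressed from an HMT-tagged pET28 vector in Rosetta DE3 pLacI cells, induced 4 h. […] Integrated heats fitted to a one- or two-site independent binding model; ≥3 replicates.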

D634A HCN2 C-terminus = target: T2, D634A HCN2 C-terminus (Mus musculus, UniProt O88703, D634A); experiment: ITC binding to D634A HCN2 C-terminus; conditions: for Kd: two-site model, mean ± SEM
T2 sequence (O88703 443-645 D634A): T1 sequence (O88703 443-645 L633A) with A191L, D192A
Outline: as §1

R591A HCN2 C-terminus = target: T3, R591A HCN2 C-terminus (Mus musculus, UniProt O88703, R591A); experiment: ITC binding to R591A HCN2 C-terminus
T3 sequence (O88703 443-645 R591A): T1 sequence (O88703 443-645 L633A) with R149A, A191L
Outline: as §1

I630A HCN2 C-terminus = target: T4, I630A HCN2 C-terminus (Mus musculus, UniProt O88703, I630A); experiment: ITC binding to I630A HCN2 C-terminus; conditions: for Kd: two-site model, mean ± SEM
T4 sequence (O88703 443-645 I630A): T1 sequence (O88703 443-645 L633A) with I188A, A191L
Outline: as §1

I636A HCN2 C-terminus = target: T5, I636A HCN2 C-terminus (Mus musculus, UniProt O88703, I636A); experiment: ITC binding to I636A HCN2 C-terminus
T5 sequence (O88703 443-645 I636A): T1 sequence (O88703 443-645 L633A) with A191L, I194A

[1] = target: T6, wild-type HCN2 C-terminus (Mus musculus, UniProt O88703); experiment: ITC binding to wild-type HCN2 C-terminus; conditions: for n: Wild type, mean ± SEM
T6 sequence (O88703 443-645): T1 sequence (O88703 443-645 L633A) with A191L

I636D HCN2 C-terminus = target: T7, I636D HCN2 C-terminus (Mus musculus, UniProt O88703, I636D); experiment: ITC binding to I636D HCN2 C-terminus
T7 sequence (O88703 443-645 I636D): T1 sequence (O88703 443-645 L633A) with A191L, I194D

D631A HCN2 C-terminus = target: T8, D631A HCN2 C-terminus (Mus musculus, UniProt O88703, D631A); experiment: ITC binding to D631A HCN2 C-terminus; conditions: for Kd: two-site model, mean ± SEM
T8 sequence (O88703 443-645 D631A): T1 sequence (O88703 443-645 L633A) with D189A, A191L

K638A HCN2 C-terminus = target: T9, K638A HCN2 C-terminus (Mus musculus, UniProt O88703, K638A); experiment: ITC binding to K638A HCN2 C-terminus
T9 sequence (O88703 443-645 K638A): T1 sequence (O88703 443-645 L633A) with A191L, K196A
Outline: as §1

[2] = target: T10, R632A-HMT HCN2 C-linker/CNBD (Mus musculus, UniProt O88703, R632A); experiment: ITC binding to R632A-HMT protein; conditions: two trials
T10 sequence (O88703 443-645 R632A): T1 sequence (O88703 443-645 L633A) with R190A, A191L

T592A HCN2 C-terminus = target: T11, T592A HCN2 C-terminus (Mus musculus, UniProt O88703, T592A); experiment: ITC binding to T592A HCN2 C-terminus
T11 sequence (O88703 443-645 T592A): T1 sequence (O88703 443-645 L633A) with T150A, A191L
Outline: as §1

[3] = target: T6, wild-type HCN2 C-terminus; conditions: previously found; ref Ng et al., 2016; cited from earlier work
R635A HCN2 C-terminus = target: T12, R635A HCN2 C-terminus (Mus musculus, UniProt O88703, R635A); experiment: ITC binding to R635A HCN2 C-terminus; conditions: stoichiometry, single-site model, four trials, three from Ng et al., 2016
T12 sequence (O88703 443-645 R635A): T1 sequence (O88703 443-645 L633A) with A191L, R193A

[4] = stoichiometry of high-affinity event
[5] = stoichiometry of low-affinity event
[6] = slope of ΔH at 10°C and 25°C, data of Chow et al., 2012
[7] = single-site independent binding model, mean ± SEM
[8] = stoichiometry, single-site model
[9] = single-site independent binding model, mean ± SEM, c value <1
[10] = high-affinity event, two-site model, mean ± SEM
[11] = low-affinity event, two-site model, mean ± SEM
[12] = read-out: Kd Site 1, model input from ITC
[13] = read-out: Kd Site 2, model input from ITC
[14] = read-out: Kd Site 3, model input from ITC
[15] = read-out: Kd Site 4, model input from ITC

## Nc1ccn([C@@H]2O[C@@H]3COP(=O)(O)O[C@H]3[C@H]2O)c(=O)n1 [cCMP]
HCN2 channel
  agonist type: partial agonist
HCN2 C-terminus
  promotion of tetramerization: not able to promote tetramerization

## O=c1[nH]cnc2c1ncn2[C@@H]1O[C@@H]2COP(=O)(O)O[C@H]2[C@H]1O [cIMP]
HCN2 channel
  agonist type: partial agonist
HCN2 C-terminus
  promotion of tetramerization: not able to promote tetramerization

## cAMP
L633A HCN2 C-terminus; [4]
  n: 0.41 ± 0.02
L633A HCN2 C-terminus; [5]
  n: 0.69 ± 0.05
D634A HCN2 C-terminus; [4]
  n: 0.26 ± 0.03
D634A HCN2 C-terminus; [5]
  n: 0.81 ± 0.03
R591A HCN2 C-terminus; [4]
  n: 0.35 ± 0.02
R591A HCN2 C-terminus; [5]
  n: 0.70 ± 0.09
I630A HCN2 C-terminus; [4]
  n: 0.28± 0.03
I630A HCN2 C-terminus; [5]
  n: 0.69 ± 0.07
I636A HCN2 C-terminus; [4]
  n: 0.36 ± 0.01
I636A HCN2 C-terminus; [5]
  n: 0.60 ± 0.03
[1]; [4]
  n: 0.33 ± 0.02
[1]; [5]
  n: 0.66 ± 0.09
[1]; [6]
  ΔCp, high-affinity binding: −159 cal/mol/°C
  ΔCp, low-affinity binding: −898 cal/mol/°C
I636D HCN2 C-terminus; [4]
  n: 0.56 ± 0.07
I636D HCN2 C-terminus; [5]
  n: 0.82 ± 0.02
D631A HCN2 C-terminus; [4]
  n: 0.21 ± 0.02
D631A HCN2 C-terminus; [5]
  n: 0.56 ± 0.04
HCN2 channel
  Hill coefficient: ~1
HCN2 channel; read-out: EC50 determined by the Hill equation
  EC50: ~100 nM
K638A HCN2 C-terminus; [4]
  n: 0.38 ± 0.04
K638A HCN2 C-terminus; [5]
  n: 0.50 ± 0.03
[2]
  binding to R632A-HMT protein: not detected
T592A HCN2 C-terminus; [4]
  n: 0.23 ± 0.01
T592A HCN2 C-terminus; [5]
  n: 0.56 ± 0.06

## cGMP
L633A HCN2 C-terminus; [7]
  Kd: 16500 ± 3200 nM
L633A HCN2 C-terminus; [8]
  n: 0.74 ± 0.09
D634A HCN2 C-terminus; high-affinity event
  Kd: 540 ± 100 nM
D634A HCN2 C-terminus; low-affinity event
  Kd: 8040 ± 1320 nM
D634A HCN2 C-terminus; [4]
  n: 0.23 ± 0.04
D634A HCN2 C-terminus; [5]
  n: 0.87 ± 0.14
R591A HCN2 C-terminus; [9]
  Kd: 322000 ± 26700 nM
R591A HCN2 C-terminus; [8]
  n: 2.15E-5 ± 9.20E-6
I630A HCN2 C-terminus; high-affinity event
  Kd: 490 ± 110 nM
I630A HCN2 C-terminus; low-affinity event
  Kd: 7780 ± 310 nM
I630A HCN2 C-terminus; [4]
  n: 0.24 ± 0.05
I630A HCN2 C-terminus; [5]
  n: 0.44 ± 0.05
[3]
  fold difference between low- and high-affinity binding: 2.3 fold
I636A HCN2 C-terminus; [10]
  Kd: 240 ± 20 nM
I636A HCN2 C-terminus; [11]
  Kd: 3230 ± 150 nM
I636A HCN2 C-terminus; [12]
  Kd: 240 nM
I636A HCN2 C-terminus; [13]
  Kd: 3230 nM
I636A HCN2 C-terminus; [14]
  Kd: 3230 nM
I636A HCN2 C-terminus; [15]
  Kd: 3230 nM
I636A HCN2 C-terminus; [4]
  n: 0.23 ± 0.01
I636A HCN2 C-terminus; [5]
  n: 0.44 ± 0.02
[1]; [4]
  n: 0.21 ± 0.01
[1]; [5]
  n: 0.27 ± 0.01
[1]; found here
  fold difference between low- and high-affinity binding: 3 fold
[1]; wild-type HCN2 C-terminus
  increase of the high-affinity Kd compared with cAMP binding: threefold
  increase of the low-affinity Kd compared with cAMP binding: ~3.4 fold
I636D HCN2 C-terminus; [10]
  Kd: 210 ± 70 nM
I636D HCN2 C-terminus; [11]
  Kd: 1760 ± 510 nM
I636D HCN2 C-terminus; [12]
  Kd: 210 nM
I636D HCN2 C-terminus; [13]
  Kd: 1760 nM
I636D HCN2 C-terminus; [14]
  Kd: 1760 nM
I636D HCN2 C-terminus; [15]
  Kd: 1760 nM
I636D HCN2 C-terminus; [4]
  n: 0.18 ± 0.04
I636D HCN2 C-terminus; [5]
  n: 0.56 ± 0.08
D631A HCN2 C-terminus; high-affinity event
  Kd: 210 ± 60 nM
D631A HCN2 C-terminus; low-affinity event
  Kd: 4780 ± 880 nM
D631A HCN2 C-terminus; [4]
  n: 0.20 ± 0.03
D631A HCN2 C-terminus; [5]
  n: 0.63 ± 0.09
R635A HCN2 C-terminus
  n: 0.67 ± 0.09
K638A HCN2 C-terminus; [7]
  Kd: 14700 ± 2040 nM
K638A HCN2 C-terminus; [8]
  n: 0.47 ± 0.09
[2]
  binding to R632A-HMT protein: not detected
T592A HCN2 C-terminus; [9]
  Kd: 184000 ± 2690 nM
T592A HCN2 C-terminus; [8]
  n: 0.20 ± 0.03
